These results are taken from ChEMBL document CHEMBL1926642, “Relevance of the C-5 position to schweinfurthin induced cytotoxicity” (2011).

Holding throughout (type): functional
For assay [1], the system named is A549. Description: Ratio of GI50 for human A549 cells to GI50 for human SF295 cells after 48 hrs by sulforhodamine B assay. Background: The SRB assay estimates cell density from bound dye.
Another assay relates to RXF 393. Put plainly: Cytotoxicity against human RXF393 cells assessed as cell growth at 10 uM after 48 hrs by sulforhodamine B assay relative to control. The following applies: RXF 393, 48 h, read-out: Activity. Put shortly:
(§1)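 Compounds went through the NCI 60 cell-line screen, whose current protocol tests first at a single dose.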

The next assay concerns TK-10. Put plainly: Cytotoxicity against human TK10 cells assessed as cell growth at 10 uM after 48 hrs by sulforhodamine B assay relative to control. The following applies: TK-10, 48 h, read-out: Activity.
The next assay relates to PC-3. Put plainly: Cytotoxicity against human PC3 cells assessed as cell growth at 10 uM after 48 hrs by sulforhodamine B assay relative to control. The following applies: PC-3, 48 h, read-out: Activity. Put shortly: as §1
A further assay concerns MDA-MB-231. Description: Cytotoxicity against human MDA-MB-231/ATCC cells assessed as cell growth at 10 uM after 48 hrs by sulforhodamine B assay relative to control. The following applies: MDA-MB-231, 48 h, read-out: Activity. The method, boiled down:
as §1

A short description of assay [2]: Cytotoxicity against human Hs 578T cells assessed as cell growth at 10 uM after 48 hrs by sulforhodamine B assay relative to control. The conditions noted are these: read-out: Activity. The method, boiled down: as §1
For the next assay, the system named is BT-549. Description: Cytotoxicity against human BT549 cells assessed as cell growth at 10 uM after 48 hrs by sulforhodamine B assay relative to control. The following applies: BT-549, 48 h, read-out: Activity. The method, boiled down:
as §1

The subject of a further assay is T47D. Put plainly: Cytotoxicity against human T47D cells assessed as cell growth at 10 uM after 48 hrs by sulforhodamine B assay relative to control. The conditions noted are these: read-out: Activity.
A further assay relates to MDA-MB-468. Put plainly: Cytotoxicity against human MDA-MB-468 cells assessed as cell growth at 10 uM after 48 hrs by sulforhodamine B assay relative to control. The conditions noted are these: MDA-MB-468, 48 h, read-out: Activity. Put shortly: as §1
The next assay relates to CCRF-CEM. Put plainly: Cytotoxicity against human CCRF-CEM cells assessed as cell growth at 10 uM after 48 hrs by sulforhodamine B assay relative to control. The conditions noted are these: read-out: Activity. The method, boiled down: as §1
Assay [3] concerns A549. Description: Cytotoxicity against human A549/ATCC cells assessed as cell growth at 10 uM after 48 hrs by sulforhodamine B assay relative to control. The conditions noted are these: A549, 48 h, read-out: Activity. Put shortly:
as §1

For the next assay, the system named is NCI-H23. Put plainly: Cytotoxicity against human NCI-H23 cells assessed as cell growth at 10 uM after 48 hrs by sulforhodamine B assay relative to control. The following applies: NCI-H23, 48 h, read-out: Activity. The method, boiled down: as §1
The test system of another assay is NCI-H322M. Put plainly: Cytotoxicity against human NCI-H322M cells assessed as cell growth at 10 uM after 48 hrs by sulforhodamine B assay relative to control. The conditions noted are these: read-out: Activity. The method, boiled down: as §1
A further assay deals with NCI-H460. Description: Cytotoxicity against human NCI-H460 cells assessed as cell growth at 10 uM after 48 hrs by sulforhodamine B assay relative to control. The conditions noted are these: NCI-H460, 48 h, read-out: Activity. Put shortly:
as §1

In the next assay the test system is HT-29. Put plainly: Cytotoxicity against human HT-29 cells assessed as cell growth at 10 uM after 48 hrs by sulforhodamine B assay relative to control. The following applies: HT-29, 48 h, read-out: Activity. The method, boiled down:
as §1

The subject of a further assay is SF-268. Description: Cytotoxicity against human SF268 cells assessed as cell growth at 10 uM after 48 hrs by sulforhodamine B assay relative to control. The conditions noted are these: SF-268, 48 h, read-out: Activity. Put shortly:
as §1

Another assay has as its system SF-295. Put plainly: Cytotoxicity against human SF295 cells assessed as cell growth at 10 uM after 48 hrs by sulforhodamine B assay relative to control. The following applies: SF-295, 48 h, read-out: Activity. The method, boiled down:
as §1

Another assay has as its system U-251. Description: Cytotoxicity against human U251 cells assessed as cell growth at 10 uM after 48 hrs by sulforhodamine B assay relative to control. The conditions noted are these: U-251, 48 h, read-out: Activity.
The next assay has as its system Malme-3M. Description: Cytotoxicity against human MALME-3M cells assessed as cell growth at 10 uM after 48 hrs by sulforhodamine B assay relative to control. The conditions noted are these: read-out: Activity. Put shortly: as §1
The next assay relates to M14. Put plainly: Cytotoxicity against human M14 cells assessed as cell growth at 10 uM after 48 hrs by sulforhodamine B assay relative to control. The following applies: M14, 48 h, read-out: Activity. Put shortly: as §1
The test system of a further assay is OVCAR-3. Description: Cytotoxicity against human OVCAR3 cells assessed as cell growth at 10 uM after 48 hrs by sulforhodamine B assay relative to control. The conditions noted are these: OVCAR-3, 48 h, read-out: Activity. Put shortly: as §1
The subject of another assay is 786-0. Description: Cytotoxicity against human 786-0 cells assessed as cell growth at 10 uM after 48 hrs by sulforhodamine B assay relative to control. The conditions noted are these: 786-0, 48 h, read-out: Activity. The method, boiled down:
as §1

The next assay deals with A498. Put plainly: Cytotoxicity against human A498 cells assessed as cell growth at 10 uM after 48 hrs by sulforhodamine B assay relative to control. The conditions noted are these: A498, 48 h, read-out: Activity. Put shortly:
as §1

Each structure is given as a SMILES string. Bounds are passed on as bounds.

Regarding `COc1cc(/C=C/c2cc(O)c3c(c2)C[C@@H]2C(C)(C)[C@H](O)CC[C@@]2(C)O3)cc(O)c1C/C=C(\C)CCC=C(C)C`, in the assay with A549 [1], the RatioGI50 is on record as more than 30.

Regarding `COc1cc(/C=C/c2cc3c(c(OC)c2)O[C@]2(C)CC[C@@H](O)C(C)(C)[C@H]2C3)cc(O)c1C/C=C(\C)CCC=C(C)C`, the RatioGI50 with A549 [1] is given as 13.

Take `COc1cc(/C=C/c2cc(Br)c3c(c2)C[C@@H]2C(C)(C)[C@H](O)CC[C@@]2(C)O3)cc(O)c1C/C=C(\C)CCC=C(C)C`: the growth at 10 µM with RXF 393 came to 80.7%; with TK-10 it was 113%; with PC-3, 87.6%; in the assay with MDA-MB-231 it was 96.6%; in assay [2], 64.3%; with BT-549, 108%. Besides, the growth at 10 µM in the assay on T47D came to 109%; with MDA-MB-468 it was 110%; in the assay on CCRF-CEM, 85.3%; in the assay with A549 [3] it was 94.7%; with NCI-H23, 103%; in the assay on NCI-H322M, 102%. Further, the growth at 10 µM with NCI-H460 was found to be 108%; in the assay with HT-29 it was 74.5%; in the assay with SF-268, 88.5%; in the assay with SF-295 it was 109%; in the assay on U-251, 86.3%; with Malme-3M, 115%. The growth at 10 µM is 107% with M14, 88.2% with OVCAR-3, 96% with 786-0 and 94.7% in the assay with A498.

Consider `COCc1cc(/C=C/c2cc(O)c(C/C=C(\C)CCC=C(C)C)c(OC)c2)cc2c1O[C@]1(C)CC[C@@H](O)C(C)(C)[C@H]1C2`, for which the growth at 10 µM in the assay on RXF 393 turned out to be 88%; in the assay on PC-3 it was 79%; in the assay on MDA-MB-231, 81.3%; in assay [2], 82.8%; in the assay with BT-549, 193%; with T47D, 106%. In addition, the growth at 10 µM in the assay on MDA-MB-468 stood at 116%; in the assay on CCRF-CEM, 81.9%; with A549 [3] it was 104%; with NCI-H23, 100%; with NCI-H322M, 167%; in the assay with NCI-H460 it was 105%. The growth at 10 µM with HT-29 was 47.9%; with SF-268 it was 97.1%; in the assay with SF-295 it was 133%; in the assay with U-251, 83.6%; in the assay on M14, 117%; in the assay with OVCAR-3 it was 94.8%. The growth at 10 µM with 786-0 is 69.8%; in the assay with A498 it was 140%.
